# Test results: ChEMBL document CHEMBL1139579, “Structure-activity relationship of a series of cyclohexylpiperidines bearing an amide side chain as antagonists of the human melanocortin-4 receptor” (Bioorg Med Chem Lett, 2005)
# How the values were obtained:
# Melanocortin receptor 4 [1] = molecular target: T1, Melanocortin receptor 4 (Homo sapiens, UniProt P32245); test: Inhibition of [125I]NDP-MSH (radioligand) binding to the hMC4R stably expressed in HEK293 cells; type: cell-based
# Summary of the method: (§1)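 Competition binding was run on HEK293 cells stably transfected with human MC1R, MC3R, MC4R or MC5R, each receptor in its own line. The radioligand was [125I]-NDP-MSH. For the MC4R values, data are the average of two to three independent measurements.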
# Melanocortin receptor 4 [2] = molecular target: T1, Melanocortin receptor 4; test: Stimulation of cAMP levels in the HEK293 cell line at 10 uM; type: functional, cell-based
# Summary of the method: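 Agonism was measured as cAMP levels in HEK293 cells stably expressing human MC4R. The test ligand was applied at 10 μM, and the response was expressed relative to the response to α-MSH.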
# HEK293 = test: Dose-dependent inhibition of cAMP production stimulated by 10 nM a-MSH in HEK293 cells; type: functional, cell-based, Homo sapiens
# Summary of the method: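 Functional antagonism was measured as inhibition of cAMP production in HEK293 cells stably expressing human MC4R. Cells were stimulated with 10 nM α-MSH, and the test ligand was applied over a range of concentrations.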
# Melanocortin receptor 5 = Melanocortin receptor 5 (Homo sapiens, UniProt P33032); test: Inhibition of [125I]NDP-MSH (radioligand) binding to the human MC5R stably expressed in HEK293 cells; type: cell-based; summary of the method: as §1
# Melanocortin receptor 5, sequence (P33032 whole entry): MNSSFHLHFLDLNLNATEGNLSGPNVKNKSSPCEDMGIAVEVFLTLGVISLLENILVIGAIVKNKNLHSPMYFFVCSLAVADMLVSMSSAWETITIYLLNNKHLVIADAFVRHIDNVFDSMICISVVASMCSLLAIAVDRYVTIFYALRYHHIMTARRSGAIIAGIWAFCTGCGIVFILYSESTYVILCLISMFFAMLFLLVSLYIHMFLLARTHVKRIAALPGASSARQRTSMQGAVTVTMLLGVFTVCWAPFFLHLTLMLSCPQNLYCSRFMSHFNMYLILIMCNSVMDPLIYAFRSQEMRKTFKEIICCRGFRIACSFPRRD
# [3] = molecular target: Melanocyte-stimulating hormone receptor (Homo sapiens, UniProt Q01726); test: Inhibition of [125I]NDP-MSH (radioligand) binding to human MC1R at 10 um concentration stably expressed in HEK293 cells; type: cell-based
# Melanocyte-stimulating hormone receptor, sequence (Q01726 whole entry): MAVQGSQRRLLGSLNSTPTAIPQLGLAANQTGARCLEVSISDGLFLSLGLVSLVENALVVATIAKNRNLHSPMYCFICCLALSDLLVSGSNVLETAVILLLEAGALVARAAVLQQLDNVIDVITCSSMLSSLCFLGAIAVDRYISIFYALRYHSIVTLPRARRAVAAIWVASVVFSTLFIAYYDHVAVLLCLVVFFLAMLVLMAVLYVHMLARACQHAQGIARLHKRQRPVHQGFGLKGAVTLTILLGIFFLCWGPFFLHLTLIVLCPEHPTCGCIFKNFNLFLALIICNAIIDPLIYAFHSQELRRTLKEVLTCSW
# Summary of the method: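 Competition binding was run on HEK293 cells stably expressing human MC1R, with [125I]-NDP-MSH as the radioligand. The value is percent inhibition of binding with the test ligand at 10 µM.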
# Melanocortin receptor 4 [4] = molecular target: T1, Melanocortin receptor 4; test: Inhibition of [125I]-AgRP(83132) (radioligand) binding to the hMC4R stably expressed in HEK293 cells; type: cell-based
# Summary of the method: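 Competition binding was run on HEK293 cells stably transfected with human MC4R. The radioligand was [125I]-AgRP(83–132).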
# Melanocortin receptor 3 = Melanocortin receptor 3 (Homo sapiens, UniProt P41968); test: Inhibition of [125I]-NDP-MSH (radioligand) binding to the human MC3R stably expressed in HEK293 cells; type: cell-based; summary of the method: as §1
# Melanocortin receptor 3, sequence (P41968 whole entry): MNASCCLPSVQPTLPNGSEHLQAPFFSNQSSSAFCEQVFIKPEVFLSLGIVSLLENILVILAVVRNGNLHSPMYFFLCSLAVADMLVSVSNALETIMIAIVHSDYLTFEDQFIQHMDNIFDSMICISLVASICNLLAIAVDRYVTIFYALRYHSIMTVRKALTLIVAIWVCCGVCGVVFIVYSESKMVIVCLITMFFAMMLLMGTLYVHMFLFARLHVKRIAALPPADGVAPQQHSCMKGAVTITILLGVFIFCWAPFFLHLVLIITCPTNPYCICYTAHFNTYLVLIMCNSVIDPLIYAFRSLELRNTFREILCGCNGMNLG
# T1 sequence (P32245 whole entry): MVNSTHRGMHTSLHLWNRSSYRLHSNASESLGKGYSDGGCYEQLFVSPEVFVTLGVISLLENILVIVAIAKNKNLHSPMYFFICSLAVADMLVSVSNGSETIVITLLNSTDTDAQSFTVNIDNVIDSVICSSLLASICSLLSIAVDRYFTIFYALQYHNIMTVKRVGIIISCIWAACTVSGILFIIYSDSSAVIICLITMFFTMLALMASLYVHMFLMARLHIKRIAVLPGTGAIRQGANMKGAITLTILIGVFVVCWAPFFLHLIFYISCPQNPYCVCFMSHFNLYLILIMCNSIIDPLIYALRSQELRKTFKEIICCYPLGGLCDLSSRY
structure (smiles),measurement,setting,value
NCCC(=O)N[C@H](Cc1ccc(Cl)cc1Cl)C(=O)N1CCN(C2(CNCc3ccc(OC(F)(F)F)cc3)CCCCC2)CC1,Ki,Melanocortin receptor 4 [1],0.022 µM
same,Stimulation,Melanocortin receptor 4 [2],2.4%
COc1ccc(CC(=O)NCC2(N3CCN(C(=O)[C@@H](Cc4ccc(Cl)cc4Cl)NC(=O)CCN)CC3)CCCCC2)cc1OC,Ki,Melanocortin receptor 4 [1],0.018 µM
same,Stimulation,Melanocortin receptor 4 [2],2.7%
NCCC(=O)N[C@H](Cc1ccc(Cl)cc1Cl)C(=O)N1CCN(C2(CNC(=O)c3ccc(Cl)cc3)CCCCC2)CC1,Ki,Melanocortin receptor 4 [1],0.21 µM
same,Stimulation,Melanocortin receptor 4 [2],10%
N#Cc1ccc(CNCC2(N3CCN(C(=O)[C@@H](Cc4ccc(Cl)cc4Cl)NC(=O)CCN)CC3)CCCCC2)cc1,Ki,Melanocortin receptor 4 [1],0.092 µM
same,Stimulation,Melanocortin receptor 4 [2],5%
CN(C)c1ccc(CNCC2(N3CCN(C(=O)[C@@H](Cc4ccc(Cl)cc4Cl)NC(=O)CCN)CC3)CCCCC2)cc1,Ki,Melanocortin receptor 4 [1],0.11 µM
same,Stimulation,Melanocortin receptor 4 [2],4.2%
COc1ccc(NC(=O)NCC2(N3CCN(C(=O)[C@@H](Cc4ccc(Cl)cc4Cl)NC(=O)CCN)CC3)CCCCC2)cc1,Ki,Melanocortin receptor 4 [1],0.036 µM
same,Stimulation,Melanocortin receptor 4 [2],1%
CC(C)(C)c1ccc(C(=O)NCC2(N3CCN(C(=O)[C@@H](Cc4ccc(Cl)cc4Cl)NC(=O)CCN)CC3)CCCCC2)cc1,Ki,Melanocortin receptor 4 [1],0.52 µM
same,Stimulation,Melanocortin receptor 4 [2],8.2%
NCCC(=O)N[C@H](Cc1ccc(Cl)cc1Cl)C(=O)N1CCN(C2(CNC(=O)c3ccccc3)CCCCC2)CC1,Ki,Melanocortin receptor 4 [1],0.22 µM
same,Stimulation,Melanocortin receptor 4 [2],5.1%
NCCC(=O)N[C@H](Cc1ccc(Cl)cc1Cl)C(=O)N1CCN(C2(CNC(=O)c3ccc(OC(F)(F)F)cc3)CCCCC2)CC1,Ki,Melanocortin receptor 4 [1],0.4 µM
same,Stimulation,Melanocortin receptor 4 [2],8.9%
NCCC(=O)N[C@H](Cc1ccc(Cl)cc1Cl)C(=O)N1CCN(C2(CNC(=O)Nc3ccc([N+](=O)[O-])cc3)CCCCC2)CC1,Ki,Melanocortin receptor 4 [1],0.54 µM
same,Stimulation,Melanocortin receptor 4 [2],11%
NCCC(=O)N[C@H](Cc1ccc(Cl)cc1Cl)C(=O)N1CCN(C2(CNC(=O)c3cccs3)CCCCC2)CC1,Ki,Melanocortin receptor 4 [1],0.23 µM
same,Stimulation,Melanocortin receptor 4 [2],5.1%
NCCC(=O)N[C@H](Cc1ccc(Cl)cc1Cl)C(=O)N1CCN(C2(CNC(=O)Cc3ccc(Cl)cc3)CCCCC2)CC1,Ki,Melanocortin receptor 4 [1],0.023 µM
same,Stimulation,Melanocortin receptor 4 [2],1.4%
NCCC(=O)N[C@H](Cc1ccc(Cl)cc1Cl)C(=O)N1CCN(C2(CNC(=O)c3ccco3)CCCCC2)CC1,Ki,Melanocortin receptor 4 [1],0.26 µM
same,Stimulation,Melanocortin receptor 4 [2],4.5%
COc1ccc(C(=O)NCC2(N3CCN(C(=O)[C@@H](Cc4ccc(Cl)cc4Cl)NC(=O)CCN)CC3)CCCCC2)cc1,Ki,Melanocortin receptor 4 [1],0.25 µM
same,Stimulation,Melanocortin receptor 4 [2],7.7%
NCCC(=O)N[C@H](Cc1ccc(Cl)cc1Cl)C(=O)N1CCN(C2(CNCc3ccccc3F)CCCCC2)CC1,IC50,HEK293,0.76 µM
same,Ki,Melanocortin receptor 4 [1],0.012 µM
same,Stimulation,Melanocortin receptor 4 [2],4.7%
same,Ki,Melanocortin receptor 5,1.4 µM
same,Inhibition,[3]; hek293,45%
same,Ki,Melanocortin receptor 4 [4],0.013 µM
same,Ki,Melanocortin receptor 3,2.3 µM
COc1ccc(CC(=O)NCC2(N3CCN(C(=O)[C@@H](Cc4ccc(Cl)cc4Cl)NC(=O)CCN)CC3)CCCCC2)cc1,IC50,HEK293,0.15 µM
same,Ki,Melanocortin receptor 4 [1],0.0042 µM
same,Stimulation,Melanocortin receptor 4 [2],0.6%
same,Ki,Melanocortin receptor 5,0.54 µM
same,Ki,[3],5.7 µM
same,Ki,Melanocortin receptor 4 [4],0.0028 µM
same,Ki,Melanocortin receptor 3,1.1 µM
CC(C)(C)CCNCC1(N2CCN(C(=O)[C@@H](Cc3ccc(Cl)cc3Cl)NC(=O)CCN)CC2)CCCCC1,Ki,Melanocortin receptor 4 [1],0.34 µM
same,Stimulation,Melanocortin receptor 4 [2],3.6%
NCCC(=O)N[C@H](Cc1ccc(Cl)cc1Cl)C(=O)N1CCN(C2(CNCc3nccs3)CCCCC2)CC1,Ki,Melanocortin receptor 4 [1],0.049 µM
same,Stimulation,Melanocortin receptor 4 [2],4.9%
Cc1ccc(C(=O)NCC2(N3CCN(C(=O)[C@@H](Cc4ccc(Cl)cc4Cl)NC(=O)CCN)CC3)CCCCC2)cc1,Ki,Melanocortin receptor 4 [1],0.27 µM
same,Stimulation,Melanocortin receptor 4 [2],7.8%
COc1cccc(CC(=O)NCC2(N3CCN(C(=O)[C@@H](Cc4ccc(Cl)cc4Cl)NC(=O)CCN)CC3)CCCCC2)c1,Ki,Melanocortin receptor 4 [1],0.0076 µM
same,Stimulation,Melanocortin receptor 4 [2],1.8%
same,Ki,Melanocortin receptor 5,0.47 µM
same,Ki,[3],2.8 µM
same,Ki,Melanocortin receptor 3,0.65 µM
NCCC(=O)N[C@H](Cc1ccc(Cl)cc1Cl)C(=O)N1CCN(C2(CNC(=O)Nc3ccc(Cl)cc3)CCCCC2)CC1,Ki,Melanocortin receptor 4 [1],0.42 µM
same,Stimulation,Melanocortin receptor 4 [2],5.9%
CC(C)CNCC1(N2CCN(C(=O)[C@@H](Cc3ccc(Cl)cc3Cl)NC(=O)CCN)CC2)CCCCC1,Ki,Melanocortin receptor 4 [1],0.18 µM
same,Stimulation,Melanocortin receptor 4 [2],0.7%
NCCC(=O)N[C@H](Cc1ccc(Cl)cc1Cl)C(=O)N1CCN(C2(CNC(=O)Cc3cccs3)CCCCC2)CC1,Ki,Melanocortin receptor 4 [1],0.0084 µM
same,Stimulation,Melanocortin receptor 4 [2],3.4%
same,Ki,Melanocortin receptor 5,0.48 µM
same,Ki,[3],4.6 µM
same,Ki,Melanocortin receptor 3,1.1 µM
NCCC(=O)N[C@H](Cc1ccc(Cl)cc1Cl)C(=O)N1CCN(C2(CNCc3ccccc3)CCCCC2)CC1,Ki,Melanocortin receptor 4 [1],0.018 µM
same,Stimulation,Melanocortin receptor 4 [2],5.1%
NCCC(=O)N[C@H](Cc1ccc(Cl)cc1Cl)C(=O)N1CCN(C2(CNCc3ccc(F)cc3)CCCCC2)CC1,Ki,Melanocortin receptor 4 [1],0.061 µM
same,Stimulation,Melanocortin receptor 4 [2],6.4%
COC(=O)c1ccc(NC(=O)NCC2(N3CCN(C(=O)[C@@H](Cc4ccc(Cl)cc4Cl)NC(=O)CCN)CC3)CCCCC2)cc1,Ki,Melanocortin receptor 4 [1],0.26 µM
same,Stimulation,Melanocortin receptor 4 [2],12%
NCCC(=O)N[C@H](Cc1ccc(Cl)cc1Cl)C(=O)N1CCN(C2(CNC(=O)c3cccnc3)CCCCC2)CC1,Ki,Melanocortin receptor 4 [1],0.22 µM
same,Stimulation,Melanocortin receptor 4 [2],4.3%
NCCC(=O)N[C@H](Cc1ccc(Cl)cc1Cl)C(=O)N1CCN(C2(CNCc3ccccn3)CCCCC2)CC1,Ki,Melanocortin receptor 4 [1],0.036 µM
same,Stimulation,Melanocortin receptor 4 [2],3%
NCCC(=O)N[C@H](Cc1ccc(Cl)cc1Cl)C(=O)N1CCN(C2(CNCCCc3ccccc3)CCCCC2)CC1,Ki,Melanocortin receptor 4 [1],0.06 µM
same,Stimulation,Melanocortin receptor 4 [2],2.8%
NCCC(=O)N[C@H](Cc1ccc(Cl)cc1Cl)C(=O)N1CCN(C2(CNC(=O)c3ccc(Br)cc3)CCCCC2)CC1,Ki,Melanocortin receptor 4 [1],0.24 µM
same,Stimulation,Melanocortin receptor 4 [2],12%
NCCC(=O)N[C@H](Cc1ccc(Cl)cc1Cl)C(=O)N1CCN(C2(CNC(=O)c3ccc(C(F)(F)F)cc3)CCCCC2)CC1,Ki,Melanocortin receptor 4 [1],0.34 µM
same,Stimulation,Melanocortin receptor 4 [2],8.7%
NCCC(=O)N[C@H](Cc1ccc(Cl)cc1Cl)C(=O)N1CCN(C2(CN)CCCCC2)CC1,Ki,Melanocortin receptor 4 [1],0.29 µM
same,Stimulation,Melanocortin receptor 4 [2],0.5%
NCCC(=O)N[C@H](Cc1ccc(Cl)cc1Cl)C(=O)N1CCN(C2(CNC(=O)c3ccncc3)CCCCC2)CC1,Ki,Melanocortin receptor 4 [1],0.15 µM
same,Stimulation,Melanocortin receptor 4 [2],4.4%
CN(C)c1ccc(NC(=O)NCC2(N3CCN(C(=O)[C@@H](Cc4ccc(Cl)cc4Cl)NC(=O)CCN)CC3)CCCCC2)cc1,Ki,Melanocortin receptor 4 [1],0.062 µM
same,Stimulation,Melanocortin receptor 4 [2],2.7%
NCCC(=O)N[C@H](Cc1ccc(Cl)cc1Cl)C(=O)N1CCN(C2(CNC(=O)Nc3ccc(F)cc3)CCCCC2)CC1,Ki,Melanocortin receptor 4 [1],0.21 µM
same,Stimulation,Melanocortin receptor 4 [2],5.5%
NCCC(=O)N[C@H](Cc1ccc(Cl)cc1Cl)C(=O)N1CCN(C2(CNC(=O)C(F)(F)F)CCCCC2)CC1,Ki,Melanocortin receptor 4 [1],0.49 µM
same,Stimulation,Melanocortin receptor 4 [2],0.9%
NCCC(=O)N[C@H](Cc1ccc(Cl)cc1Cl)C(=O)N1CCN(C2(CNCC3CCCCC3)CCCCC2)CC1,Ki,Melanocortin receptor 4 [1],0.22 µM
same,Stimulation,Melanocortin receptor 4 [2],5.1%
NCCC(=O)N[C@H](Cc1ccc(Cl)cc1Cl)C(=O)N1CCN(C2(CNC(=O)Cc3ccc(F)cc3)CCCCC2)CC1,Ki,Melanocortin receptor 4 [1],0.021 µM
same,Stimulation,Melanocortin receptor 4 [2],2.3%
NCCC(=O)N[C@H](Cc1ccc(Cl)cc1Cl)C(=O)N1CCN(C2(CNCc3ccc(C(F)(F)F)cc3)CCCCC2)CC1,Ki,Melanocortin receptor 4 [1],0.045 µM
same,Stimulation,Melanocortin receptor 4 [2],4.1%
NCCC(=O)N[C@H](Cc1ccc(Cl)cc1Cl)C(=O)N1CCN(C2(CNC(=O)c3ccc([N+](=O)[O-])cc3)CCCCC2)CC1,Ki,Melanocortin receptor 4 [1],0.12 µM
same,Stimulation,Melanocortin receptor 4 [2],6.7%
COc1ccccc1C(=O)NCC1(N2CCN(C(=O)[C@@H](Cc3ccc(Cl)cc3Cl)NC(=O)CCN)CC2)CCCCC1,Ki,Melanocortin receptor 4 [1],0.35 µM
same,Stimulation,Melanocortin receptor 4 [2],6.5%
NCCC(=O)N[C@H](Cc1ccc(Cl)cc1Cl)C(=O)N1CCN(C2(CNC(=O)c3ccc(F)cc3)CCCCC2)CC1,Ki,Melanocortin receptor 4 [1],0.19 µM
same,Stimulation,Melanocortin receptor 4 [2],7.9%
